Experimental data as given in ChEMBL document CHEMBL1155938, “Design, synthesis and biological evaluation of new tryptamine and tetrahydro-beta-carboline-based selective inhibitors of CDK4” (Bioorg Med Chem, 2008).

Legend:
[1] = biological target: Cyclin-dependent kinase 4/cyclin D1 (Homo sapiens, UniProt P11802); test: Inhibition of human CDK4/GST-cyclin D1 expressed in Sf9 cells assessed as retinoblastoma GST-RB152 phosphorylation
Outline: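 CDK4 with GST-cyclin D1 was co-expressed in Sf-9, purified on glutathione-agarose and dialysed. The substrate was GST-RB152, expressed in E. coli BL21(DE3)pLysS (4 mM IPTG, 4 h, 37 °C). The buffer was 40 mM Tris pH 7.5, 20 mM MgCl₂, 0.1 mg/mL BSA plus inhibitors and DTT. 200 ng enzyme ran 30 min at 30 °C. Kinase-Glo luminescence (ATP depletion) gave IC50.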

[2] = biological target: Cyclin-dependent kinase 2 (Homo sapiens, UniProt P24941); test: Inhibition of human CDK2/GST-cyclin A expressed in Sf9 cells assessed as histone phosphorylation
Outline: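 Sf-9 co-expressed CDK2 with GST-cyclin A, purified on glutathione-agarose and dialysed. Histone H1 was the substrate, in 40 mM Tris pH 7.5, 20 mM MgCl₂, 0.1 mg/mL BSA with phosphatase/protease inhibitors and DTT. Compounds came from 10 mM DMSO stock, serially diluted. 200 ng enzyme was incubated 30 min at 30 °C. ATP depletion was read by Kinase-Glo luminescence, and IC50 derived.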

Sequence of Cyclin-dependent kinase 4/cyclin D1 (P11802 whole entry): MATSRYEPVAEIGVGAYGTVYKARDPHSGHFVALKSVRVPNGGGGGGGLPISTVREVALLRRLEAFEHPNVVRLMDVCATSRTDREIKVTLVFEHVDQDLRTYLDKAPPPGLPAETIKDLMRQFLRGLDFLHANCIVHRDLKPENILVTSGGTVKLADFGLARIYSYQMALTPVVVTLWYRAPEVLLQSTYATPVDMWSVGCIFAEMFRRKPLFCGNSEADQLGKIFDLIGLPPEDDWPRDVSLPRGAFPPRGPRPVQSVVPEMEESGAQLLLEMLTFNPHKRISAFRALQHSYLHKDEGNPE
Sequence of Cyclin-dependent kinase 4/cyclin D1 (P24385 whole entry, further chain): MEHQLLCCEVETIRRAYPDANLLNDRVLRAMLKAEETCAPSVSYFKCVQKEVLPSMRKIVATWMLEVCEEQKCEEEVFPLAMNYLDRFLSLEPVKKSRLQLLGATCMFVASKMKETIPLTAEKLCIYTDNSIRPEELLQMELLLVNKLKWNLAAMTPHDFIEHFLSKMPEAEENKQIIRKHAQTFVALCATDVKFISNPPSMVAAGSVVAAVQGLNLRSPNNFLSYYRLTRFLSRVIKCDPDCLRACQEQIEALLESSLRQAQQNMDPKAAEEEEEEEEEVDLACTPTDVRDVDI

Row | SMILES | IC50 [1] | IC50 [2]
1 | CN(CCc1c[nH]c2ccccc12)C(=O)c1ccc(-c2ccccc2)cc1 | 6 µM | 
2 | O=C(c1cccc(-c2ccccc2F)c1)N1CCc2c([nH]c3ccccc23)C1 | 18 µM | 335 µM
3 | COc1cccc(-c2ccc(C(=O)N3CCc4c([nH]c5ccccc45)C3)cc2)c1 | 28 µM | 424 µM
4 | COc1ccccc1-c1ccc(C(=O)N2CCc3c([nH]c4ccccc34)C2)cc1 | 22 µM | 321 µM
5 | Cc1cccc(-c2ccccc2C(=O)NCCc2c[nH]c3ccccc23)c1 | 15 µM | 406 µM
6 | Cc1ccc(-c2cccc(C(=O)N3CCc4c([nH]c5ccccc45)C3)c2)cc1 | 24 µM | 466 µM
7 | O=C(c1ccc(-c2cccc(F)c2)cc1)N1CCc2c([nH]c3ccccc23)C1 | 21 µM | 296 µM
8 | O=C(c1ccc(-c2ccccc2F)cc1)N1CCc2c([nH]c3ccccc23)C1 | 17 µM | 310 µM
9 | COc1cccc(-c2ccccc2C(=O)NCCc2c[nH]c3ccccc23)c1 | 53 µM | 926 µM
10 | COc1ccccc1-c1ccccc1C(=O)NCCc1c[nH]c2ccccc12 | 26 µM | 375 µM
11 | COc1cccc(-c2cccc(C(=O)N3CCc4c([nH]c5ccccc45)C3)c2)c1 | 33 µM | 362 µM
12 | COc1ccccc1-c1cccc(C(=O)N2CCc3c([nH]c4ccccc34)C2)c1 | 79 µM | 1110 µM
13 | O=C(NCCc1c[nH]c2ccccc12)c1ccccc1-c1cccc(F)c1 | 20 µM | 417 µM
14 | COc1ccc(-c2ccccc2C(=O)NCCc2c[nH]c3ccccc23)cc1 | 79 µM | 921 µM
15 | O=C(c1ccc(-c2ccc(F)cc2)cc1)N1CCc2c([nH]c3ccccc23)C1 | 12 µM | 438 µM
16 | CN(CCc1c[nH]c2ccccc12)C(=O)c1ccc(-c2ccncc2)cc1 | 26 µM | 92 µM
17 | O=C(c1ccccc1-c1ccncc1)N1CCc2c([nH]c3ccccc23)C1 | 39 µM | 354 µM
18 | O=C(c1ccccc1-c1ccccc1F)N1CCc2c([nH]c3ccccc23)C1 | 19 µM | 434 µM
19 | O=C(c1cccc(-c2ccc(F)cc2)c1)N1CCc2c([nH]c3ccccc23)C1 | 25 µM | 318 µM
20 | O=C(c1ccccc1-c1cccnc1)N1CCc2c([nH]c3ccccc23)C1 | 36 µM | 312 µM
21 | O=C(c1ccccc1-c1ccc(F)cc1)N1CCc2c([nH]c3ccccc23)C1 | 23 µM | 357 µM
22 | Cc1cccc(-c2cccc(C(=O)N3CCc4c([nH]c5ccccc45)C3)c2)c1 | 11 µM | 465 µM

Row | SMILES | IC50 [1] | IC50 [2]
23 | Cc1ccccc1-c1cccc(C(=O)N2CCc3c([nH]c4ccccc34)C2)c1 | 75 µM | 665 µM
24 | Cc1ccc(-c2ccc(C(=O)N3CCc4c([nH]c5ccccc45)C3)cc2)cc1 | 9 µM | 736 µM
25 | Cc1cccc(-c2ccc(C(=O)N3CCc4c([nH]c5ccccc45)C3)cc2)c1 | 25 µM | 405 µM
26 | O=C(NCCc1c[nH]c2ccccc12)c1ccc(-c2ccc(F)cc2)cc1 | 15 µM | 764 µM
27 | Cc1ccc(-c2ccc(C(=O)NCCc3c[nH]c4ccccc34)cc2)cc1 | 18 µM | 816 µM
28 | O=C(NCCc1c[nH]c2ccccc12)c1ccccc1-c1ccc(F)cc1 | 38 µM | 1220 µM
29 | O=C(NCCc1c[nH]c2ccccc12)c1cccc(-c2ccccc2)c1 | 86 µM | 1000 µM
30 | CN(CCc1c[nH]c2ccccc12)C(=O)c1ccc(-c2ccc(F)cc2)cc1 | 21 µM | 875 µM
31 | CN(CCc1c[nH]c2ccccc12)C(=O)c1ccc(-c2ccc(C(C)(C)C)cc2)cc1 | 11.2 µM | 745 µM
32 | CN(CCc1c[nH]c2ccccc12)C(=O)c1ccc(-c2ccc(-c3ccccc3)cc2)cc1 | 35 µM | 91 µM
33 | CC(C)(C)c1ccc(-c2ccc(C(=O)NCCc3c[nH]c4ccccc34)cc2)cc1 | 9.2 µM | 790 µM
34 | O=C(c1cccc(-c2cccc(F)c2)c1)N1CCc2c([nH]c3ccccc23)C1 | 27 µM | 611 µM
35 | O=C(NCCc1c[nH]c2ccccc12)c1cccc(-c2cccnc2)c1 | 30 µM | 150 µM
36 | Cc1cccc(-c2ccccc2C(=O)N2CCc3c([nH]c4ccccc34)C2)c1 | 26 µM | 386 µM
37 | O=C(c1ccccc1-c1cccc(F)c1)N1CCc2c([nH]c3ccccc23)C1 | 35 µM | 480 µM
38 | Cc1ccccc1-c1ccc(C(=O)N2CCc3c([nH]c4ccccc34)C2)cc1 | 32 µM | 340 µM
39 | O=C(NCCc1c[nH]c2ccccc12)c1ccc(-c2ccccc2)cc1 | 16 µM | 855 µM
40 | CC(C)(C)c1ccc(-c2ccccc2C(=O)NCCc2c[nH]c3ccccc23)cc1 | 38 µM | 262 µM
41 | COc1ccc(-c2ccc(C(=O)N(C)CCc3c[nH]c4ccccc34)cc2)cc1 | 49 µM | 289 µM
42 | Cc1ccc(-c2ccc(C(=O)N(C)CCc3c[nH]c4ccccc34)cc2)cc1 | 24 µM | 70 µM
43 | COc1ccc(-c2ccc(C(=O)NCCc3c[nH]c4ccccc34)cc2)cc1 | 48 µM | 1090 µM
44 | O=C1c2ccccc2-[n+]2ccc3c([nH]c4ccccc43)c21 [FASCAPLYSIN CHLORIDE] | 0.55 µM | 500 µM
